Test results reported in ChEMBL document CHEMBL2150901, “Synthesis and biological activity of tricyclic cycloalkylimidazo-, pyrimido- and diazepinopurinediones” (Eur J Med Chem, 2011).
Activity calls are given as the source filed them. No cut-off for these calls is given here.

How the values were obtained:
[1] = tested on: Mus musculus; experiment: Anticonvulsant activity in F1 albino mouse assessed as protection against subcutaneous pentylenetetrazole-induced seizures at 100 mg/kg, ip after 0.25 hrs; format: functional, organism-based; parameters: dose 100 mg/kg
Method in brief: (§1)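 Male albino F-1 mice (18–25 g), groups of 1–5 (rotorod 2–8). Compound given ip as a suspension in 0.5% methylcellulose at 30, 100 and 300 mg/kg. Seizures by maximal electroshock or subcutaneous pentylenetetrazole; neurotoxicity by rotorod. Read at 0.5 and 4 h, with some at 0.25, 1 and 2 h. Value is the minimum active dose, with protected (or toxic)/tested animals.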

[2] = species on record: Rattus norvegicus; experiment: Selectivity ratio of Ki for adenosine A1 receptor in rat brain cortical membrane to Ki for adenosine A2A receptor in rat brain striatal membrane; format: cell membranes
Method in brief: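 Ki ratios from radioligand competition binding. Rat A1 used brain cortical membranes and rat A2A used brain striatal membranes. Human A1 and A2A used membranes of CHO cells expressing the receptors. A1 radioligand [³H]CCPA; A2A radioligand [³H]MSX-2. Potent compounds were tested at 6–7 concentrations spanning 3 orders of magnitude.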

[3] = tested on: Mus musculus; experiment: Anticonvulsant activity in F1 albino mouse assessed as protection against maximal electroshock-induced seizures at 300 mg/kg, ip after 1 hr; format: functional, organism-based; parameters: dose 300 mg/kg; method in brief: as §1
[4] = tested on: Rattus norvegicus; experiment: Anticonvulsant activity in Sprague-Dawley albino rat assessed as protection against subcutaneous pentylenetetrazole-induced seizures at 50 mg/kg, po after 2 hrs; format: functional, organism-based; parameters: dose 50 mg/kg
Method in brief: (§2)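 Male Sprague-Dawley albino rats (100–150 g), groups of 4. Oral suspension in 0.5% methylcellulose/water. Protection assessed by maximal electroshock or subcutaneous pentylenetetrazole; motor impairment by rotorod. Time points 0.25–4 h. Value is protected (or toxic)/tested animals.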

[5] = tested on: Mus musculus; experiment: Anticonvulsant activity in F1 albino mouse assessed as protection against subcutaneous pentylenetetrazole-induced seizures at 300 mg/kg, ip after 4 hrs; format: functional, organism-based; parameters: dose 300 mg/kg; method in brief: as §1
[6] = tested on: Rattus norvegicus; experiment: Anticonvulsant activity in Sprague-Dawley albino rat assessed as protection against maximal electroshock-induced seizures at 30 mg/kg, po after 0.5 hrs; format: functional, organism-based; parameters: dose 30 mg/kg; method in brief: as §2
[7] = tested on: Mus musculus; experiment: Neurotoxicity in F1 albino mouse assessed as minimal motor impairment at 300 mg/kg, ip after 0.25 hrs by rotorod test; format: toxicity, organism-based; parameters: dose 300 mg/kg, route intraperitoneal; details: in vivo; method in brief: as §1
[8] = tested on: Rattus norvegicus; experiment: Anticonvulsant activity in Sprague-Dawley albino rat assessed as protection against subcutaneous pentylenetetrazole-induced seizures at 50 mg/kg, po after 0.25 hrs; format: functional, organism-based; parameters: dose 50 mg/kg; method in brief: as §2
[9] = tested on: Mus musculus; experiment: Anticonvulsant activity in F1 albino mouse assessed as protection against maximal electroshock-induced seizures at 300 mg/kg, ip after 4 hrs; format: functional, organism-based; parameters: dose 300 mg/kg; method in brief: as §1
[10] = tested on: Rattus norvegicus; experiment: Anticonvulsant activity in Sprague-Dawley albino rat assessed as protection against subcutaneous pentylenetetrazole-induced seizures at 50 mg/kg, po after 4 hrs; format: functional, organism-based; parameters: dose 50 mg/kg; method in brief: as §2
[11] = tested on: Mus musculus; experiment: Anticonvulsant activity in F1 albino mouse assessed as protection against subcutaneous pentylenetetrazole-induced seizures at 300 mg/kg, ip after 0.5 hrs; format: functional, organism-based; parameters: dose 300 mg/kg; method in brief: as §1
[12] = tested on: Mus musculus; experiment: Neurotoxicity in F1 albino mouse assessed as minimal motor impairment at 300 mg/kg, ip after 0.5 hrs by rotorod test; format: toxicity, organism-based; parameters: dose 300 mg/kg, route intraperitoneal; details: in vivo; method in brief: as §1
[13] = tested on: Mus musculus; experiment: Anticonvulsant activity in F1 albino mouse assessed as protection against maximal electroshock-induced seizures at 300 mg/kg, ip after 0.25 hrs; format: functional, organism-based; parameters: dose 300 mg/kg; method in brief: as §1
[14] = tested on: Rattus norvegicus; experiment: Neurotoxicity in Sprague-Dawley albino rat assessed as minimal motor impairment at 30 mg/kg, po after 4 hrs by rotorod test; format: toxicity, organism-based; parameters: dose 30 mg/kg, route oral; details: in vivo
Method in brief: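 Male Sprague-Dawley albino rats (100–150 g), groups of 4, dosed orally with a suspension in 0.5% methylcellulose/water. Neurotoxicity was scored as minimal motor impairment on the rotorod at 0.25, 0.5, 1 and 4 h. Results are reported as animals showing toxicity per animals tested.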

[15] = tested on: Rattus norvegicus; experiment: Anticonvulsant activity in Sprague-Dawley albino rat assessed as protection against maximal electroshock-induced seizures at 30 mg/kg, po after 4 hrs; format: functional, organism-based; parameters: dose 30 mg/kg; method in brief: as §2
[16] = tested on: Mus musculus; experiment: Anticonvulsant activity in F1 albino mouse assessed as protection against subcutaneous pentylenetetrazole-induced seizures at 100 mg/kg, ip after 1 hr; format: functional, organism-based; parameters: dose 100 mg/kg; method in brief: as §1
[17] = tested on: Rattus norvegicus; experiment: Neurotoxicity in Sprague-Dawley albino rat assessed as minimal motor impairment at 30 mg/kg, po after 1 hr by rotorod test; format: toxicity, organism-based; parameters: dose 30 mg/kg, route oral; details: in vivo; method in brief: as §2
[18] = tested on: Mus musculus; experiment: Neurotoxicity in F1 albino mouse assessed as minimal motor impairment at 300 mg/kg, ip after 1 hr by rotorod test; format: toxicity, organism-based; parameters: dose 300 mg/kg, route intraperitoneal; details: in vivo; method in brief: as §1
[19] = tested on: Rattus norvegicus; experiment: Anticonvulsant activity in Sprague-Dawley albino rat assessed as protection against maximal electroshock-induced seizures at 30 mg/kg, po after 2 hrs; format: functional, organism-based; parameters: dose 30 mg/kg; method in brief: as §2
[20] = tested on: Mus musculus; experiment: Anticonvulsant activity in F1 albino mouse assessed as protection against maximal electroshock-induced seizures at 300 mg/kg, ip after 0.5 hrs; format: functional, organism-based; parameters: dose 300 mg/kg; method in brief: as §1
[21] = tested on: Mus musculus; experiment: Neurotoxicity in F1 albino mouse assessed as minimal motor impairment at 300 mg/kg, ip after 4 hrs by rotorod test; format: toxicity, organism-based; parameters: dose 300 mg/kg, route intraperitoneal; details: in vivo; method in brief: as §1
[22] = tested on: Rattus norvegicus; experiment: Anticonvulsant activity in Sprague-Dawley albino rat assessed as protection against subcutaneous pentylenetetrazole-induced seizures at 50 mg/kg, po after 1 hr; format: functional, organism-based; parameters: dose 50 mg/kg; method in brief: as §2
[23] = target: Adenosine receptor A2a (Rattus norvegicus, UniProt P30543); experiment: Displacement of [3H]MSX-2 from adenosine A2A receptor in rat brain striatal membrane; format: cell membranes
Sequence of Adenosine receptor A2a (P30543 whole entry): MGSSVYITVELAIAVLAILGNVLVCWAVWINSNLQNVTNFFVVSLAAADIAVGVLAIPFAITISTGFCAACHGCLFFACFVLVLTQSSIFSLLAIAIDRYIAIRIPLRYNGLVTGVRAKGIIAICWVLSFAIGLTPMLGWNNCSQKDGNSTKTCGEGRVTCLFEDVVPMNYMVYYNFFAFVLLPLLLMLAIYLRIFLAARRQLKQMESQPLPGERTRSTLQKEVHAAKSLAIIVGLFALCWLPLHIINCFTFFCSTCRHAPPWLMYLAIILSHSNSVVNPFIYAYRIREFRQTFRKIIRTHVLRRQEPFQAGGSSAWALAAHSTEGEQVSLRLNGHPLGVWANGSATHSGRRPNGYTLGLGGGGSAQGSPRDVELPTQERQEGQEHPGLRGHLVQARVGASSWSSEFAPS

[24] = tested on: Rattus norvegicus; experiment: Anticonvulsant activity in po dosed Sprague-Dawley albino rat assessed as protection against subcutaneous pentylenetetrazole-induced seizures after 0.25 hrs; format: functional
[25] = tested on: Rattus norvegicus; experiment: Anticonvulsant activity in Sprague-Dawley albino rat assessed as protection against maximal electroshock-induced seizures at 30 mg/kg, po after 1 hr; format: functional, organism-based; parameters: dose 30 mg/kg; method in brief: as §2
[26] = tested on: Rattus norvegicus; experiment: Neurotoxicity in Sprague-Dawley albino rat assessed as minimal motor impairment at 30 mg/kg, po after 0.25 hrs by rotorod test; format: toxicity, organism-based; parameters: dose 30 mg/kg, route oral; details: in vivo; method in brief: as §2
[27] = target: T1, Adenosine receptor A1 (Rattus norvegicus, UniProt P25099); experiment: Displacement of [3H]CCPA from adenosine A1 receptor in rat brain cortical membrane; format: cell membranes
T1 sequence (P25099 whole entry): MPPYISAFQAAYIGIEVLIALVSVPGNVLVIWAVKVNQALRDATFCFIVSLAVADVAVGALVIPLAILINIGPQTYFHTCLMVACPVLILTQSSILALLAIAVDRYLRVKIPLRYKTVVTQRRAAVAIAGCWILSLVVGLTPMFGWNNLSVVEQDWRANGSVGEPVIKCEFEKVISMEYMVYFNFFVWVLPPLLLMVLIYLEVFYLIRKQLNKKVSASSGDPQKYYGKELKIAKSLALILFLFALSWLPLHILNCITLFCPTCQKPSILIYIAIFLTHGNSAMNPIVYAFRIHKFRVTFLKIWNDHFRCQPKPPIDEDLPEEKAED

[28] = tested on: Rattus norvegicus; experiment: Neurotoxicity in Sprague-Dawley albino rat assessed as minimal motor impairment at 30 mg/kg, po after 0.5 hrs by rotorod test; format: toxicity, organism-based; parameters: dose 30 mg/kg, route oral; details: in vivo; method in brief: as §2
[29] = tested on: Rattus norvegicus; experiment: Anticonvulsant activity in Sprague-Dawley albino rat assessed as protection against subcutaneous pentylenetetrazole-induced seizures at 50 mg/kg, po after 0.5 hrs; format: functional, organism-based; parameters: dose 50 mg/kg; method in brief: as §2
[30] = tested on: Rattus norvegicus; experiment: Toxicity in Sprague-Dawley albino rat assessed as mortality following continuous seizures at >100 mg/kg, po; format: organism-based; details: in vivo
[31] = tested on: Mus musculus; experiment: Anticonvulsant activity in F1 albino mouse assessed as protection against subcutaneous pentylenetetrazole-induced seizures at 100 mg/kg, ip after 0.5 hrs; format: functional, organism-based; parameters: dose 100 mg/kg; method in brief: as §1
[32] = tested on: Rattus norvegicus; experiment: Anticonvulsant activity in po dosed Sprague-Dawley albino rat assessed as protection against subcutaneous pentylenetetrazole-induced seizures; format: functional
[33] = tested on: Mus musculus; experiment: Anticonvulsant activity in F1 albino mouse assessed as protection against subcutaneous pentylenetetrazole-induced seizures at 300 mg/kg, ip after 1 hr; format: functional, organism-based; parameters: dose 300 mg/kg; method in brief: as §1
[34] = tested on: Rattus norvegicus; experiment: Anticonvulsant activity in po dosed Sprague-Dawley albino rat assessed as protection against maximal electroshock-induced seizures; format: functional
[35] = tested on: Mus musculus; experiment: Anticonvulsant activity in F1 albino mouse assessed as protection against subcutaneous pentylenetetrazole-induced seizures at 300 mg/kg, ip after 0.25 hrs; format: functional, organism-based; parameters: dose 300 mg/kg; method in brief: as §1
[36] = tested on: Rattus norvegicus; experiment: Toxicity in Sprague-Dawley albino rat assessed as mortality following continuous seizures at 50 mg/kg, po after 0.5 hrs; format: organism-based; parameters: dose 50 mg/kg, route oral; details: in vivo
Method in brief: (§3)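 Male Sprague-Dawley albino rats (100–150 g), in groups of 4, were given an oral suspension in 0.5% methylcellulose/water. The event recorded was death following continuous seizures, given as animals affected per animals tested.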

[37] = tested on: Rattus norvegicus; experiment: Toxicity in Sprague-Dawley albino rat assessed as mortality following continuous seizures at 50 mg/kg, po after 1 hr; format: organism-based; parameters: dose 50 mg/kg, route oral; details: in vivo; method in brief: as §3
[38] = tested on: Rattus norvegicus; experiment: Toxicity in Sprague-Dawley albino rat assessed as mortality following continuous seizures at 50 mg/kg, po after 4 hrs; format: organism-based; parameters: dose 50 mg/kg, route oral; details: in vivo; method in brief: as §3
[39] = tested on: Rattus norvegicus; experiment: Toxicity in Sprague-Dawley albino rat assessed as mortality following continuous seizures at 50 mg/kg, po after 0.25 hrs; format: organism-based; parameters: dose 50 mg/kg, route oral; details: in vivo; method in brief: as §3

SMILES	Ratio Ki [2]	Activity [3]	Activity [5]	Activity [6]	Activity [7]	Activity [8]	Activity [9]	Activity [12]	Activity [13]	Activity [14]	Activity [15]	Activity [17]	Activity [18]	Activity [19]	Activity [20]	Activity [21]	Ki [23]	Activity [25]	Activity [26]	Ki [27]	further results
Cn1c(=O)c2c(nc3n2CCCN3CC2CCCCC2)n(C)c1=O	4	inactive	inactive	inactive	Non-toxic	Active	inactive	Non-toxic	inactive	Non-toxic	inactive	Non-toxic	Non-toxic	inactive	inactive	Non-toxic	0.61 µM	inactive	Non-toxic	2.49 µM	Activity [1]: Active; Activity [4]: inactive; Activity [10]: Active; Activity [11]: Active; Activity [16]: inactive; Activity [22]: Active; ED50 [24]: > 200 mg/kg; Activity [28]: Non-toxic; Activity [29]: Active
Cn1c(=O)c2c(nc3n2CCCCN3CC2CCCCC2)n(C)c1=O	1	inactive	inactive	inactive	Non-toxic	inactive	inactive	Non-toxic	inactive	Non-toxic	inactive	Non-toxic	Non-toxic	inactive	Active	Non-toxic	3.5 µM	inactive	Non-toxic	5.18 µM	Activity [30]: Toxic; Activity [31]: Active; Activity [10]: inactive; ED50 [32]: > 100 mg/kg; Activity [33]: inactive; ED50 [34]: > 250 mg/kg; Activity [22]: inactive; Activity [28]: Non-toxic; Activity [35]: inactive; Activity [29]: Active
CC1CCC(N2CCCCn3c2nc2c3c(=O)n(C)c(=O)n2C)CC1 (mixture of isomers)	4	inactive	inactive	inactive	Non-toxic	inactive	inactive	Non-toxic	inactive	Non-toxic	inactive	Non-toxic	Non-toxic	inactive	inactive	Non-toxic	0.83 µM	inactive	Non-toxic	3.44 µM	Activity [1]: Active; Activity [4]: inactive; Activity [11]: Active; Activity [16]: Active; Activity [36]: Toxic; Activity [37]: Toxic; Activity [38]: Toxic; Activity [39]: Toxic; Activity [28]: Non-toxic
